The source of these data is ChEMBL document CHEMBL5653612, “Catalytic site remodelling of the DOT1L methyltransferase by selective inhibitors” (Nat Commun, 2012).

One may read the Kd as a measure of binding affinity in units of concentration. By IC50 is commonly meant the concentration that gives 50% inhibition. By Papp B→A is commonly meant how fast a substance crosses the layer from the basolateral side. Usually Papp A→B stands for how fast a substance crosses the layer from the apical side.

Active and inactive are the calls of the source. The calls are words filed in the database; no cut-off is given here.

The target in data set [1] is T1, Histone-lysine N-methyltransferase, H3 lysine-79 specific (Homo sapiens, UniProt Q8TEK3). Kind of data set: Binding affinity to recombinant N-terminal DOT1L (1 to 420 residues) (unknown origin) expressed in Escherichia coli (DE3) assessed as dissociation constant by surface plasmon resonance assay. (In general: Surface plasmon resonance follows binding to a sensor surface in real time, without labels.)
T1 sequence (Q8TEK3 whole entry, the tested form may be a part): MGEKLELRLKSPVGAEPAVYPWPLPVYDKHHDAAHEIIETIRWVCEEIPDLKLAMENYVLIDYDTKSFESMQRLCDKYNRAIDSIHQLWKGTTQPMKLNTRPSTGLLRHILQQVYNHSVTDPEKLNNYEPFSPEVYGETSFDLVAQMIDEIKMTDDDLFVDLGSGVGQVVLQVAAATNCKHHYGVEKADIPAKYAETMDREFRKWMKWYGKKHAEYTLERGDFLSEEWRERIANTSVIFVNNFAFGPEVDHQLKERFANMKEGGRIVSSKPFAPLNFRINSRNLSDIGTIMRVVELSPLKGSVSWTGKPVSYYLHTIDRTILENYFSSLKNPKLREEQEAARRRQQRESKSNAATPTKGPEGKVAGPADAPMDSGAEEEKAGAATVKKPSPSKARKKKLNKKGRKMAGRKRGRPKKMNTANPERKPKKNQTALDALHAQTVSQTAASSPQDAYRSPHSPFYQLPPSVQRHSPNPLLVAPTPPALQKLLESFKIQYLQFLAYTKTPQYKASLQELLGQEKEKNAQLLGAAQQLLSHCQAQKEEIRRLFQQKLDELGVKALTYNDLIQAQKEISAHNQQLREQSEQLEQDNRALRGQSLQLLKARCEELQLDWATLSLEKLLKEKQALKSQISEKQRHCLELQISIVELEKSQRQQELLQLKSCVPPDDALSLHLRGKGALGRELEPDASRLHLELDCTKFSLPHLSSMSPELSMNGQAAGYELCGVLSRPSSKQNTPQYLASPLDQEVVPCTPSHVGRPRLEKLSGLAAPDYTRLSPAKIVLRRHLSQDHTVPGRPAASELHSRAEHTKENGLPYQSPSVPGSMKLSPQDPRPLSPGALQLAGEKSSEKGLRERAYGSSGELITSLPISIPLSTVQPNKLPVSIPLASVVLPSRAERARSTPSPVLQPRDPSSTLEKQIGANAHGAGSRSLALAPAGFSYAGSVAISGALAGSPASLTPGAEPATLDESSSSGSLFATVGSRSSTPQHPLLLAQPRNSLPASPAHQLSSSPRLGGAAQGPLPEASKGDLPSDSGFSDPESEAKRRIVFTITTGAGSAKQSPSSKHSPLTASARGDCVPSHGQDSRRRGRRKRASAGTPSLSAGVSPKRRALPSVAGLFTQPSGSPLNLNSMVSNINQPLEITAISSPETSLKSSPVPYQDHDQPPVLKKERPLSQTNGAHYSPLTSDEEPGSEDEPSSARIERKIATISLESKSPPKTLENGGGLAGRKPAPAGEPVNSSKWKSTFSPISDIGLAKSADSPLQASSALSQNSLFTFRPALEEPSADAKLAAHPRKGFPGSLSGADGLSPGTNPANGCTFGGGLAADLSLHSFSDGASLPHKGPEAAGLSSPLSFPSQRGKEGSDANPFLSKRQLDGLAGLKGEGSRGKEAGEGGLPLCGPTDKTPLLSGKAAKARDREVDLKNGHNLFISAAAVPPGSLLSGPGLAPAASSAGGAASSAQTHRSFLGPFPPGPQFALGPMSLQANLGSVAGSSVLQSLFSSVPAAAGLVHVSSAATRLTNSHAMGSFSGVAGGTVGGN

Data set [2] deals with T1, Histone-lysine N-methyltransferase, H3 lysine-79 specific. Kind of data set: Inhibition of recombinant N-terminal DOT1L (1 to 420 residues) (unknown origin) expressed in Escherichia coli (DE3) using [3H]-SAM as substrate preincubated for 30 mins followed by substrate addition and measured after 2 hrs by Topcount reader analysis.
The subject of the next data set is MV4-11. Kind of data set: Downregulation of H3K79me2 in human MV4-11 cells habouring MLL/AF4 fusion protein measured upto 48 hrs by immuno blot analysis. The class given is functional, cell-based.
The target of data set [3] is T1, Histone-lysine N-methyltransferase, H3 lysine-79 specific. The data set is described as follows: Binding affinity to recombinant N-terminal DOT1L (1 to 420 residues) (unknown origin) expressed in Escherichia coli (DE3) assessed as dissociation constant by SPR analysis.
Data set [4] is described as follows: Apparent permeability across basolateral to apical side in human Caco-2 cells at 10 uM incubated for 90 mins at pH 7.4 by LC/MS analysis. The data set is classed as ADME, cell-based. The following applies: Caco-2, pH 7.4.
In data set [5] the target is Histone-lysine N-methyltransferase SUV39H2 (Homo sapiens) (UniProt Q9H5I1). The data set is described as follows: Inhibition of SUV39H2 (unknown origin) using H3 1-25 peptide in presence of SAM. An outline of the steps: (§1)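 Radiometric methyltransferase panel in which 3H-SAM, at or below each enzyme's Km, methylates biotinylated peptide substrates. They were quenched with 7.5 M guanidine-HCl, diluted, captured on streptavidin flash plates for 1 h, and counted by scintillation.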
Chain of Histone-lysine N-methyltransferase SUV39H2 (Homo sapiens) (Q9H5I1 whole entry): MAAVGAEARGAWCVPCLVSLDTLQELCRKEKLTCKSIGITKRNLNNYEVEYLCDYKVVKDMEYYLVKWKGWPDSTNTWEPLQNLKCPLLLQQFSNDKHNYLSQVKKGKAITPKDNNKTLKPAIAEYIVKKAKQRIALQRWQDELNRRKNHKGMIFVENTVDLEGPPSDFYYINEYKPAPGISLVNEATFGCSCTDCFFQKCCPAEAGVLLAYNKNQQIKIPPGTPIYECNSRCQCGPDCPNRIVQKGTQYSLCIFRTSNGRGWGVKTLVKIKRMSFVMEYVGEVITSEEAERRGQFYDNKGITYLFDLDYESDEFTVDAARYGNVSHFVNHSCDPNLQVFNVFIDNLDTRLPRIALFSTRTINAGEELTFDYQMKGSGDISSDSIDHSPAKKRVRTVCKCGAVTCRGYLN

For data set [6], the target named is Histone-lysine N-methyltransferase EHMT2 (Homo sapiens) (UniProt Q96KQ7). Kind of data set: Inhibition of G9a (unknown origin) using H3 1-25 peptide in presence of SAM. An outline of the steps:
as §1

Data set [7] addresses Histone-lysine N-methyltransferase EHMT1 (Homo sapiens) (UniProt Q9H9B1). The data set is described as follows: Inhibition of EHMT1 (unknown origin) using H3 1-25 peptide in presence of SAM. In outline: as §1
The target of data set [8] is Histone-lysine N-methyltransferase SETDB1 (Homo sapiens) (UniProt Q15047). The data set is described as follows: Inhibition of SETDB1 (unknown origin) using H3 1-25 peptide in presence of SAM. In outline:
as §1

Data set [9] concerns the target Protein arginine N-methyltransferase 3 (Homo sapiens) (UniProt O60678). Kind of data set: Inhibition of PRMT3 (unknown origin) using H3 1-24 peptide in presence of SAM. An outline of the steps: as §1
The target in data set [10] is Histone-lysine N-methyltransferase SETD7 (Homo sapiens) (UniProt Q8WTS6). The data set is described as follows: Inhibition of SETD7 (unknown origin) using H3 1-25 peptide in presence of SAM. An outline of the steps: as §1
Chain of Histone-lysine N-methyltransferase SETD7 (Homo sapiens) (Q8WTS6 whole entry): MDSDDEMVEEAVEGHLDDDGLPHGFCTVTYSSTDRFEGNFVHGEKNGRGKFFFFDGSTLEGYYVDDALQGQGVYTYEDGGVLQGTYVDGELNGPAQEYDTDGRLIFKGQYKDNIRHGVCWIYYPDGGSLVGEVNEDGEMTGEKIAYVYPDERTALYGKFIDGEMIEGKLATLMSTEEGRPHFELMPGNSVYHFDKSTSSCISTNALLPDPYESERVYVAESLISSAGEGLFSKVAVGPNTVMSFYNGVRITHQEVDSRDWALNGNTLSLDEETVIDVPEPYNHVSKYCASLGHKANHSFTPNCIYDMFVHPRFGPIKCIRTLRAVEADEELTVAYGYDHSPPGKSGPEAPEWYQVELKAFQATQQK
The target of data set [11] is Histone-lysine N-methyltransferase 2A (Homo sapiens) (UniProt Q03164). Kind of data set: Inhibition of MLL (unknown origin) using H3 1-25 peptide in presence of SAM. An outline of the steps:
as §1

For data set [12], the target named is N-lysine methyltransferase KMT5A (Homo sapiens) (UniProt Q9NQR1). Kind of data set: Inhibition of SETD8 (unknown origin) using […] in presence of SAM. In outline:
as §1

Data set [13] concerns the target Histone-lysine N-methyltransferase KMT5B (Homo sapiens) (UniProt Q4FZB7). Kind of data set: Inhibition of […] (unknown origin) using H4 K20Me1 peptide in presence of SAM. An outline of the steps:
as §1

In data set [14] the target is Histone-lysine N-methyltransferase KMT5C (Homo sapiens) (UniProt Q86Y97). Kind of data set: Inhibition of SUV420H2 (unknown origin) using H4 K20Me1 peptide in presence of SAM. An outline of the steps:
as §1

The species entered for another data set is Homo sapiens. Kind of data set: Inhibition of PRC2 (unknown origin) using H3 21-44 peptide in presence of SAM. In outline: as §1
In data set [15] the target is DNA (cytosine-5)-methyltransferase 1 (Homo sapiens) (UniProt P26358). The data set is described as follows: Inhibition of DNMT1 (unknown origin) using ds-DNA peptide in presence of SAM. In outline:
as §1

The target of data set [16] is T2, Protein arginine N-methyltransferase 5 (Homo sapiens, UniProt O14744). The data set is described as follows: Inhibition of PRMT5 (unknown origin) using H4 1-24 peptide in presence of SAM. An outline of the steps:
as §1

Data set [17] has as its target T2, Protein arginine N-methyltransferase 5. The data set is described as follows: Inhibition of human PRMT5. An outline of the steps: as §1
The subject of data set [18] is MOLM-13. Kind of data set: Downregulation of H3K79me2 in human MOLM-13 cells at 1 uM by immuno blot analysis. The data set is classed as functional, cell-based. The following applies: time 3-7 day, TDE = time-dependent effect. An outline of the steps:
(§2)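 Exponentially growing Molm13 cells were plated at 2 × 10^5 per well in 2 ml and exposed to 1 μM compound or DMSO for the indicated times. Extracted histones (3 μg) were run on 10% Bis-Tris gels and transferred to nitrocellulose. Blots were probed with primary antibody (1:1000 in 5% milk/TBS-T), then anti-rabbit secondary, with chemiluminescent detection.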

For data set [19], the system named is MOLM-13. The data set is described as follows: Downregulation of H3K79me2 in human MOLM-13 cells measured for 3 to 7 days by immuno blot analysis. The class given is functional, cell-based. The following applies: dose 1.0 µM, time 3-7 day. An outline of the steps:
as §2

Data set [20] is described as follows: cells. The following applies: Homo sapiens, MCF-10A.
A short description of data set [21]: cells. The following applies: Homo sapiens, A-431.
Data set [22] is described as follows: Apparent permeability across apical to basolateral side in human Caco-2 cells at 10 uM incubated for 90 mins at pH 7.4 by LC/MS analysis. The following applies: Caco-2, pH 7.4. The class given is ADME, cell-based.

T2 sequence (O14744 whole entry): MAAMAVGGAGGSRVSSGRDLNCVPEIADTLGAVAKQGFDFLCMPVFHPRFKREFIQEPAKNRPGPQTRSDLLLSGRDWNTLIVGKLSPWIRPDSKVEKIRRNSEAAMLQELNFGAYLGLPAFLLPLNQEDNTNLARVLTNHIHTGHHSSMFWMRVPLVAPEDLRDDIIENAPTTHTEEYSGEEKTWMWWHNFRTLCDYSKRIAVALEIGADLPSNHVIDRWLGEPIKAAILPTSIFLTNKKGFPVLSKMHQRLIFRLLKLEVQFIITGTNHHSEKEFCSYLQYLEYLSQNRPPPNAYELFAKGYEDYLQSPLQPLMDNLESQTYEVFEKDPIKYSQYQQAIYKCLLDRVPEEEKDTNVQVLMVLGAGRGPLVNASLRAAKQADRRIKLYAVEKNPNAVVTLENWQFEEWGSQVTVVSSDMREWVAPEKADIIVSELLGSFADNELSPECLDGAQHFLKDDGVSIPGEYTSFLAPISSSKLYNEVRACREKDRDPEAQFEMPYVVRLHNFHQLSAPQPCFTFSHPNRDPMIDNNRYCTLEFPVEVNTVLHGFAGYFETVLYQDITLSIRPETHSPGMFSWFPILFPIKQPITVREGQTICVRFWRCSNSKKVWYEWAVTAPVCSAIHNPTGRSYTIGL
Chain of Protein arginine N-methyltransferase 3 (Homo sapiens) (O60678 2-531 limits assumed): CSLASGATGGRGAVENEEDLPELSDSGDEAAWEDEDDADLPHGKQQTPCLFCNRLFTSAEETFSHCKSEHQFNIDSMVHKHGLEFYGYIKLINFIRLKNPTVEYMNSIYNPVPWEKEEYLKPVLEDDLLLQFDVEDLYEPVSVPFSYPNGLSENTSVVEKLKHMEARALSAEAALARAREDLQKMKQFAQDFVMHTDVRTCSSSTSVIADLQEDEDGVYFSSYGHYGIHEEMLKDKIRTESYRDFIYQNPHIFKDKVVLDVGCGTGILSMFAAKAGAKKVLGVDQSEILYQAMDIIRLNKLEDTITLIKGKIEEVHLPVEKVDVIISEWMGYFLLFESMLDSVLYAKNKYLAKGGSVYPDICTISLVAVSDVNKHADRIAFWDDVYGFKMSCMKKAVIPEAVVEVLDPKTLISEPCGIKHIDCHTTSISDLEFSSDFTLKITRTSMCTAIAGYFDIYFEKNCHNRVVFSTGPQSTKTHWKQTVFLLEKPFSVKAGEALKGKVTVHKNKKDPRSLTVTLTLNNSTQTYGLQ
Chain of N-lysine methyltransferase KMT5A (Homo sapiens) (Q9NQR1 whole entry): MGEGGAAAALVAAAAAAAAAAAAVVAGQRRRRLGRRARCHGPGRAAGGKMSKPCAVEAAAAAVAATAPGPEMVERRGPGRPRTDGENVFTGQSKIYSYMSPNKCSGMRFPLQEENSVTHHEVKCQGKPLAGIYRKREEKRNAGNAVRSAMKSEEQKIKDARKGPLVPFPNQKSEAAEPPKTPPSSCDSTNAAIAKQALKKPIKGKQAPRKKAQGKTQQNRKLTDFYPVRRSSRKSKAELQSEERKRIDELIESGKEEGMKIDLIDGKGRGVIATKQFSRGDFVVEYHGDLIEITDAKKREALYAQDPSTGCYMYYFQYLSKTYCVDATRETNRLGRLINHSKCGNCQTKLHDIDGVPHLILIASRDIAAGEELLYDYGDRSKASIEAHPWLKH
Chain of Histone-lysine N-methyltransferase KMT5C (Homo sapiens) (Q86Y97 whole entry, looked up): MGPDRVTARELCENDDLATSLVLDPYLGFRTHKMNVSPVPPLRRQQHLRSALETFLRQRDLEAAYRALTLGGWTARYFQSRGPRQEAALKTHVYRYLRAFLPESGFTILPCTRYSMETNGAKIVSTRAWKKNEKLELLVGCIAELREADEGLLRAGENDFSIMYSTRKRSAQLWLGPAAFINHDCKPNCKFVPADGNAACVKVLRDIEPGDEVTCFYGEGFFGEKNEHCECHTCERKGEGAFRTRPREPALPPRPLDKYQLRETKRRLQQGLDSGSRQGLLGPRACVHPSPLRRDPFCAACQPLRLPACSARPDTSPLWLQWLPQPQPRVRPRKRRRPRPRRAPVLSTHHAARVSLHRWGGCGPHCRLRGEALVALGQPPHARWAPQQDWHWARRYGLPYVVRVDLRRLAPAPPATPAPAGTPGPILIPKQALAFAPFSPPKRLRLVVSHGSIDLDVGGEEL

Consider `CC(C)(C)c1ccc(NC(=O)NCCCNC[C@H]2O[C@@H](n3cc(Br)c4c(N)ncnc43)[C@H](O)[C@@H]2O)cc1`, for which the dissociation constant (Kd) in [1] and in data set [3] was 3.35 nM each time. Also, the IC50 in data set [2] (read-out: IC50) is 3.6 nM. Also, the result in the data set on MV4-11 was Active.
With `CC(C)N(CCCNC(=O)c1ccc(C(C)(C)C)cc1)C[C@H]1O[C@@H](n2cnc3c(N)ncnc32)[C@H](O)[C@@H]1O`, the half-maximal inhibitory concentration (IC50) result in data set [2] is listed as “Not Active”.
As for `CC(C)N(CCCNC(=O)Nc1ccc(C(C)(C)C)cc1)C[C@H]1O[C@@H](n2ccc3c(N)ncnc32)[C@H](O)[C@@H]1O`, the Papp B→A at 1.5 h, 10 µM in [4] was 5.4 ×10⁻⁶ cm/s. For the same molecule, the inhibition entry in data set [5], in data set [6], in [7], in data set [8], in data set [9] and in data set [10] was “inactive” each time. In addition, the inhibition result (in [11]; in data set [12]; in data set [13]; in data set [14]; in the data set filed under Homo sapiens; in data set [15]) was “inactive” in each case. For the same molecule, in [16], the inhibition entry is “inactive”. Besides, the 50% inhibitory concentration (IC50) in data set [17] was found to be 500 nM; in the data set “cells [20]”, 84 nM; in “cells [21]”, 264 nM. Also, the result in the data set with MV4-11 was Active. For the same molecule, the Activity result in the data set on MOLM-13 [18] is “Tde”; in the data set on MOLM-13 [19], “Dose-Dependent Effect”.
Consider `Cc1ccc(NC(=O)NCCCN(C[C@H]2O[C@@H](n3cnc4c(N)ncnc43)[C@H](O)[C@@H]2O)C(C)C)cc1`, for which the dissociation constant (Kd) in data set [1] and in [3] was 26.9 nM each time. Further, in [2] (read-out: IC50), the half-maximal inhibitory concentration (IC50) was determined as 40.3 nM. Further, in the data set with MV4-11, the outcome was Active.
Regarding `C[C@H]1O[C@@H](O[C@H]2[C@@H](O)C[C@H](O[C@H]3[C@@H](O)C[C@H](O[C@H]4CC[C@@]5(C)[C@H](CC[C@@H]6[C@@H]5C[C@@H](O)[C@]5(C)[C@@H](C7=CC(=O)OC7)CC[C@]65O)C4)O[C@@H]3C)O[C@@H]2C)C[C@H](O)[C@@H]1O` [DIGOXIN], the Papp A→B at 1.5 h, 10 µM in [22] is 0.4 ×10⁻⁶ cm/s. The Papp B→A at 1.5 h, 10 µM in data set [4] was found to be 13.2 ×10⁻⁶ cm/s.
For `CC(C)N(CCCNC(=O)Nc1ccc(C(C)(C)C)cc1)C[C@H]1O[C@@H](n2cnc3c(N)ncnc32)[C@H](O)[C@@H]1O`, the result with MV4-11 was Active.
In the case of `COCCc1ccc(OCC(O)CNC(C)C)cc1` (centres undefined) [METOPROLOL], the Papp A→B at 1.5 h, 10 µM in data set [22] is 68.2 ×10⁻⁶ cm/s. Also, the apparent permeability from basolateral to apical (Papp B→A) at 1.5 h, 10 µM in data set [4] was 31.1 ×10⁻⁶ cm/s.
